What was measured:
[1] = molecular target: T1, vascular NPY receptors (mainly Y1 subtype), rat testis (Rattus norvegicus, UniProt P21555); assay: Competition binding; conditions: 25 nM cold PYY; ^125I-PYY 10,000 cpm/100 μl (22.5 pM); rat testis sections
T1 sequence (P21555 1-382): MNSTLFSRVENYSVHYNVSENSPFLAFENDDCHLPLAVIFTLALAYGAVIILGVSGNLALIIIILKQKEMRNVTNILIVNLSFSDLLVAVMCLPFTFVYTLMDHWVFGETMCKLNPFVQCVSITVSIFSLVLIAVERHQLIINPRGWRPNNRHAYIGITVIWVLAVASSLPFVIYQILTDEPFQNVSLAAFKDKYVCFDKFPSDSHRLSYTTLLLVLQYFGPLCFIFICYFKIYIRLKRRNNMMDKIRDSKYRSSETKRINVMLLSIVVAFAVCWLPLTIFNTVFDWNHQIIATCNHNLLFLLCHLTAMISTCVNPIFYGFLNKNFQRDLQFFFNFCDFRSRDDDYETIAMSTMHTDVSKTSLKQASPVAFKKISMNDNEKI

[2] = test system: NPY receptors in seminiferous tubules; assay: In vitro NPY receptor autoradiography, ^125I-PYY binding to seminiferous tubules; design: species or system rat; conditions: surrounding seminiferous tubules; 22.5 pM ^125I-PYY, 2,000 Ci/mmol
In short: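 Serial sections of rat testis incubated with 125I-PYY (10,000 cpm/100 μl, 2,000 Ci/mmol, 22.5 pM). Competition run with subtype-selective ligands, including a Y5-selective PP analogue. Rat brain served as positive control. Slides were exposed to film, and signals were matched to adjacent sections stained with H&E, anti-Factor VIII (vessels) or anti-STAR (Leydig cells). Densities were quantified by computer-assisted imaging.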

[3] = test system: testes; conditions: ref Collin et al., 1998; cited from earlier work
[4] = test system: steroidogenic acute regulatory (STAR) protein; assay: Leydig cell STAR protein level after itt NPY; assay type: in vivo, rat; conditions: Leydig cells, Western blot
In short: (§1)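 Decapitation 1 h later. Leydig cells were isolated by collagenase dispersion and Percoll gradient, then lysed in RIPA. 25 μg protein per lane was probed with anti-STAR (1:1,500; 30-kDa form) or anti-TSPO (1:1,000). ECL signal was normalised to β-actin, as % of control.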

[5] = test system: plasma LH; conditions: ref Pierroz et al., 1999; cited from earlier work
[6] = test system: explanted GnRH neurons; conditions: ref Klenke et al., 2010; cited from earlier work
[7] = test system: translocator protein (TSPO); assay: Leydig cell TSPO level after itt NPY; assay type: in vivo, rat; conditions: Leydig cells, Western blot
In short: as §1

[8] = test system: T response to hCG; assay: Plasma testosterone response to hCG after intratesticular; assay type: in vivo, rat
In short: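 Jugular-cannulated adult male rats, freely moving. Test peptide 5 μg/kg itt or vehicle under isoflurane, 1 h before hCG 1 IU/kg iv. One series pretreated with GnRH antagonist […] iv 2 h before hCG. Blood drawn before and 15, 30, 60, 90 min after hCG. Plasma T measured by commercial kit (sensitivity 0.2 ng/mL), cumulative T summed. N = 5–7; mean ± SEM; ANOVA/repeated measures.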

[9] = test system: STAR and TSPO; conditions: systemic alcohol administration; ref Herman et al., 2006; cited from earlier work

Compound: PYY: cold PYY used to assess non-specific binding
- displacement of ^125I-PYY binding to testicular blood vessels at 25 nM [1]: Complete displacement

Compound: ^125I-PYY: ^125I-PYY (2,000 Ci/mmol; Anawa, Wangen, Switzerland)
- ^125I-PYY binding (in words) [2]: no binding to surrounding seminiferous tubules

Compound: neuropeptide Y [NPY]
- vasoconstriction in the testes [3]: reported to cause vasoconstriction in the testes
- changes in STAR levels (in words) [4]: inconsistent and did not reach statistical significance
- plasma LH levels [5]: lower plasma LH levels
- neuronal activity of explanted GnRH neurons [6]: inhibits the neuronal activity of explanted GnRH neurons
- changes in TSPO levels (in words) [7]: inconsistent and did not reach statistical significance
- T response to hCG ([8]; NPY 5 μg/kg itt 1 h before hCG 1.0 U/kg iv, at all times studied (15, 30, 60, 90 min), P<0.01 vs vehicle, N = 5-7/point (Fig. 1)): markedly (P<0.01) blunted the T response to hCG at all times studied
- basal plasma T levels ([8]; NPY 5 μg/kg itt, 1 h, vs vehicle, P<0.01, N = 5-7/point (Fig. 1)): significantly (P<0.01) decreased basal plasma T levels
- cumulative plasma T after hCG ([8]; vehicle pre-treatment, NPY 5 μg/kg itt, hCG 1 U/kg iv, cumulative T 15, 30, 60 and 90 min after hCG, mean ± SEM, N = 5-7, P<0.01 vs itt vehicle (22.20 ± 3.25)): 10.60 ± 0.98R ^a ng T/ ml

Compound: CCO [alcohol]
- STAR and TSPO concentrations [9]: significantly decreased STAR and TSPO concentrations

Source: PMC3053052 (Neuropeptides, 2010)
